Assay results reported in ChEMBL document CHEMBL1138632, “Identification and structure-activity relationship studies of 3-methylene-2-norbornanone as potent anti-proliferative agents presumably working through p53 mediated apoptosis” (2004).

Legend:
CAKI-1 [1] = test: Lethal concentration required to kill 50% Caki-1 cells of the human renal carcinoma with non-mutant wt p53; format: functional; details: read-out: LC50 (the source's name)
In short: (§1)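 Cells (Caki-1 renal carcinoma with wild-type p53 as negative control; C33A cervical and Ramos RA1 lymphocyte lines with mutant p53) plated sub-confluent at 1 × 10⁵ cells/mL in RPMI with 10% FBS. Compounds added at 0.001–100 for 72 h, with a positive control and a vehicle negative control. LC50 is the concentration killing 50% of cells.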

[2] = Lethal concentration required to kill 50% Ramos RA1 cells of the human lymphocyte with a mutation at Asp 254; format: functional; details: read-out: LC50 (the source's name); in short: as §1
CAKI-1 [3] = test: Fold selectivity expressed as ratio of LC50 for Caki cells with non-mutant p53 to LC50 for C33A cells with a mutation at Cys 273; format: functional, Homo sapiens
In short: (§2)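 Selectivity is the fold ratio of the Caki-1 (wild-type p53) LC50 to the mutant-p53 line LC50 (C33A or Ramos RA1). LC50s come from the 72 h anti-proliferation assay in RPMI/10% FBS, 0.001–100 range. Values are means of three experiments.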

CAKI-1 [4] = test: Fold selectivity expressed as ratio of LC50 for Caki cells with non-mutant p53 to LC50 for Ramos RA1 cells with a mutation at Asp 254; format: functional, Homo sapiens; in short: as §2

SMILES | CC50 (CAKI-1 [1]) [µM] | CC50 [2] [µM] | Fold selectivity (CAKI-1 [3]) | Fold selectivity (CAKI-1 [4])
C=C1C2=NS(=O)(=O)CC23CCC1C3(C)C (stereo not drawn) | 15.9 | 2.1 | 6.36 | 7.57
C=C1C(=O)C2CCC1(C)C2(C)C (stereo not drawn) | 609 | 609 | 1 | 1
C=C1Cc2cc(OC)ccc2C1=O | 30.5 | 3.2 | 1.45 | 9.53
C=C1C(=O)C2(C(=O)Nc3ccc(OC)cc3)CCC1C2(C)C (stereo not drawn) | 108 | 14.3 | 7.11 | 7.55
C=C1C(=O)C2(C(=O)O)CCC1C2(C)C (stereo not drawn) | 515 | 353 | 1.15 | 1.46
C=C1C(=O)C2(CS(=O)(=O)NCc3ccc(OC)cc3)CCC1C2(C)C (stereo not drawn) | 190 | 69.9 | 1.93 | 2.72
O=C1C2CCN(CC2)C1(CO)CO | 162 | 17.2 | 6.4 | 9.42
COc1ccc(/C=C/c2nc(NCCCN(C)C)c3ccccc3n2)cc1 | 9.3 | 14.3 | 0.69 | 0.65
C=C1CCc2cc(OC)c(OC)cc2C1=O | 15.9 | 4.9 | 0.7 | 3.24
C=C1C(=O)C2(C(=O)NCc3ccc(OC)cc3)CCC1C2(C)C (stereo not drawn) | 120 | 15.9 | 7.31 | 7.55
C=C1C(=O)C2(CS(=O)(=O)NCC(C)C)CCC1C2(C)C (stereo not drawn) | 334 | 157 | 1.95 | 2.13
C=C1C(=O)C2(CS(=O)(=O)Nc3ccc(OC)cc3)CCC1C2(C)C (stereo not drawn) | 114 | 12.7 | 8.51 | 8.98
C=C1CC2CCC1C2 (stereo not drawn) | > 924 | > 924 |  | 
C=C1CCc2ccccc2C1=O | 30.6 | 12.9 | 1.1 | 2.37
C=C1CCc2cc(OC)ccc2C1=O | 16.2 | 1.8 | 0.65 | 9
C=C1C(=O)[C@@]2(C)CC[C@H]1C2(C)C | 609 | 609 | 3.29 | 1
O=C1CC2CCC1C2 (stereo not drawn) | > 618 | > 618 |  | 
C=C1C(=O)C2CC1C1CCCC21 (stereo not drawn) | 271 | 35 | 10.15 | 7.74
C=C1C(=O)C2(C(=O)OC)CCC1C2(C)C (stereo not drawn) | 36 | 26.4 | 1.54 | 1.36
C=C1C2CCC(C2)C1O (stereo not drawn) | 805 | 805 | 3.9 | 1
C=C1C(=O)C2CCC1C2 (stereo not drawn) | 109 | 8.28 | 29.7 | 13.16
C=C1C(=O)C2(C(=O)NCC(C)C)CCC1C2(C)C (stereo not drawn) | 171 | 21.5 | 8.07 | 7.95
CC(C)=C1CC[C@H](C)CC1=O | 657 | 509 | 1.83 | 1.29
C=C1/C(=N/O)C2CCC1C2 (stereo not drawn) | > 728 |  |  | 
C=C1CCOC1=O [TULIPALINE A] | 55.4 | 39.3 | 1.13 | 1.41
